ChEMBL document CHEMBL4622830, “Substituted pteridinones as p90 ribosomal S6 protein kinase (RSK) inhibitors: A structure-activity study” (Bioorg Med Chem, 2020)
Active and inactive are the calls of the source. The rule behind the calls is not given here.

Tests used:
[1] = target: T1, Ribosomal protein S6 kinase alpha-3 (Homo sapiens, UniProt P51812); test: Inhibition of full length human GST-tagged RSK2 using Ulight-rpS6 as substrate at 10 uM incubated for 1 hr in presence of ATP by TR FRET assay
Outline: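 Recombinant RSK2 at 500 pM final with 250 nM ULight-rpS6 (Ser235/236) substrate and 3 μM ATP, in 50 mM HEPES pH 7.5, 10 mM MgCl2, 1 mM EGTA, 2 mM DTT, 0.01% Tween 20. DMSO ≤0.5%. Ran 1 h at room temperature, stopped with 10 mM EDTA. Eu anti-phospho antibody (2 nM) TR-FRET, 665/615 nm ratio read.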

[2] = target: T1, Ribosomal protein S6 kinase alpha-3; test: Inhibition of full length human GST-tagged RSK2 using Ulight-rpS6 as substrate incubated for 1 hr in presence of ATP by TR FRET assay
[3] = test system: MOLM-13; test: Antiproliferative activity against human MOLM13 assessed as reduction in cell viability at 60 uM incubated for 72 hrs by MTS assay; format: functional; conditions: MOLM-13, 72 h, read-out: GI
[4] = test system: MOLM-13; test: Antiproliferative activity against human MOLM13 assessed as reduction in cell viability incubated for 72 hrs by CellTiter-Glo assay; format: functional, cell-based; conditions: MOLM-13, 72 h
Outline: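 CellTiter-Glo viability in MOLM-13 cells seeded at 30,000 per well, treated across 60 µM to 247 nM at 37°C for up to 72 h. Plates equilibrated 30 min at RT, reagent added, shaken 2 min, luminescence read after 10 min. Final DMSO ≤0.5%; n = 3.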

[5] = test system: MOLM-13; test: Antiproliferative activity against human MOLM13 assessed as reduction in cell viability incubated for 72 hrs by CellTox green assay; format: functional, cell-based; conditions: MOLM-13, 72 h
[6] = test system: HEK293; test: Cytotoxicity in HEK293 cells assessed as reduction in cell viability; format: cell-based; conditions: human
[7] = target: T1, Ribosomal protein S6 kinase alpha-3; test: Inhibition of RSK2 (unknown origin)
[8] = target: Ribosomal protein S6 kinase alpha-2 (Homo sapiens, UniProt Q15349); test: Inhibition of RSK3 (unknown origin)
[9] = target: Ribosomal protein S6 kinase alpha-1 (Homo sapiens, UniProt Q15418); test: Inhibition of RSK1 (unknown origin)
[10] = test system: MOLM-13; test: Antiproliferative activity against human MOLM13 assessed as reduction in cell viability incubated for 72 hrs by MTS assay; format: functional, cell-based; conditions: MOLM-13, 72 h
[11] = target: Bromodomain-containing protein 4 (Homo sapiens, UniProt O60885); test: Binding affinity to BRD4 bromodomain 1 (unknown origin) by ITC assay
[12] = test system: MOLM-13; test: Antiproliferative activity against human MOLM13 assessed as reduction in cell viability at 0.25 to 60 uM incubated for 24 hrs by CellTox green assay; format: functional, cell-based
Outline: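 Cytotoxicity read by CellTox Green: MOLM-13 cells, 60,000 per well, in medium with CellTox Green dye at 1:500, treated over 60 μM to 247 nM at 37°C. Fluorescence (ex 485/em 520 nm) read at 0, 24, 48 and 72 h.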

[13] = test system: MOLM-13; test: Antiproliferative activity against human MOLM13 assessed as reduction in cell viability at 0.25 to 60 uM incubated for 24 hrs by MTS assay; format: functional, cell-based
Outline: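 MOLM-13 cells, 60,000 per well, given compound over 60 μM to 247 nM, incubated at 37°C for 24 to 72 h. CellTiter 96 AQueous One (MTS) reagent added for 3 h, formazan absorbance read at 490 nm. EC50 or percentage values derived.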

[14] = test system: MOLM-13; test: Antiproliferative activity against human MOLM13 assessed as reduction in cell viability at 0.25 to 60 uM incubated for 24 hrs by CellTiter-Glo assay; format: functional, cell-based
Outline: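 MOLM-13 cells, 30,000 per well in medium, treated over 60 μM to 247 nM and held at 37°C for 24 to 72 h. Plates equilibrated 30 min at RT, CellTiter-Glo reagent added, shaken 2 min, luminescence read after 10 min at rt. n = 3.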

T1 sequence (P51812 whole entry): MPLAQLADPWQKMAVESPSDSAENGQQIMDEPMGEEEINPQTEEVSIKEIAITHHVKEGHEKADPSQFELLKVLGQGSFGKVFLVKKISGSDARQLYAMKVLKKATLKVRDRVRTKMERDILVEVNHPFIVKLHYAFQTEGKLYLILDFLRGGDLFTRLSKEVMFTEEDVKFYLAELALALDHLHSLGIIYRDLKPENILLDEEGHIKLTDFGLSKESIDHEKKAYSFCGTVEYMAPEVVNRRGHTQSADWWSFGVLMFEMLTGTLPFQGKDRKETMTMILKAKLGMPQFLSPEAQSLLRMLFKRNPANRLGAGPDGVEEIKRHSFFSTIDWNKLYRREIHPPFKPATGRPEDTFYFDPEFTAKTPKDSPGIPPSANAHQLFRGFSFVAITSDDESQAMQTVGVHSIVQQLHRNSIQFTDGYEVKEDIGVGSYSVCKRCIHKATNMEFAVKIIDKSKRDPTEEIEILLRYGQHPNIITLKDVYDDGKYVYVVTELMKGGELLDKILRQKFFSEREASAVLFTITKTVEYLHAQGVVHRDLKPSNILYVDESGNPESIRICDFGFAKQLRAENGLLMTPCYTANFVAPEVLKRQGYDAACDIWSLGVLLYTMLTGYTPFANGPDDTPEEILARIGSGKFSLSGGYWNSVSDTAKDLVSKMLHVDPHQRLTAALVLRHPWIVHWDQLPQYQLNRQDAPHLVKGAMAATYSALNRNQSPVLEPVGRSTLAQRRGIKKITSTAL
Sequence of Ribosomal protein S6 kinase alpha-1 (Q15418 whole entry): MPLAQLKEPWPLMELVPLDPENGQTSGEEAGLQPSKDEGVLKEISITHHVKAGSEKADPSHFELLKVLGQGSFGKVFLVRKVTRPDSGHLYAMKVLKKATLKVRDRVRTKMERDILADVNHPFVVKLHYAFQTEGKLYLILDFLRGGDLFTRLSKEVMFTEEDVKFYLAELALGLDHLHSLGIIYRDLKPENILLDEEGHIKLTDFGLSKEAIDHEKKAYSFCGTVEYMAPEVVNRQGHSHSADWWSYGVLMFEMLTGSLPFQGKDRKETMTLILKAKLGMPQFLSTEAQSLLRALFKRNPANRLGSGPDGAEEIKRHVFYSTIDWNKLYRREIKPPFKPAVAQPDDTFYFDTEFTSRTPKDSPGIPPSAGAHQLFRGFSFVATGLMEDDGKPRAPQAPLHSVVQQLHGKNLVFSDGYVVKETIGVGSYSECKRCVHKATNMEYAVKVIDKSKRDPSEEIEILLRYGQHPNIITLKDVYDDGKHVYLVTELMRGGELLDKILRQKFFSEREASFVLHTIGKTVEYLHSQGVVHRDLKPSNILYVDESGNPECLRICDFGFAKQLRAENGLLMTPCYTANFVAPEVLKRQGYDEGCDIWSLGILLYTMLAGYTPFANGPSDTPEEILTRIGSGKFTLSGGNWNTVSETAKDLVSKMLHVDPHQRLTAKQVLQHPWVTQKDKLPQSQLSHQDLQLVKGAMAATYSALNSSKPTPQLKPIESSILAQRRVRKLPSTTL
Sequence of Ribosomal protein S6 kinase alpha-2 (Q15349 whole entry): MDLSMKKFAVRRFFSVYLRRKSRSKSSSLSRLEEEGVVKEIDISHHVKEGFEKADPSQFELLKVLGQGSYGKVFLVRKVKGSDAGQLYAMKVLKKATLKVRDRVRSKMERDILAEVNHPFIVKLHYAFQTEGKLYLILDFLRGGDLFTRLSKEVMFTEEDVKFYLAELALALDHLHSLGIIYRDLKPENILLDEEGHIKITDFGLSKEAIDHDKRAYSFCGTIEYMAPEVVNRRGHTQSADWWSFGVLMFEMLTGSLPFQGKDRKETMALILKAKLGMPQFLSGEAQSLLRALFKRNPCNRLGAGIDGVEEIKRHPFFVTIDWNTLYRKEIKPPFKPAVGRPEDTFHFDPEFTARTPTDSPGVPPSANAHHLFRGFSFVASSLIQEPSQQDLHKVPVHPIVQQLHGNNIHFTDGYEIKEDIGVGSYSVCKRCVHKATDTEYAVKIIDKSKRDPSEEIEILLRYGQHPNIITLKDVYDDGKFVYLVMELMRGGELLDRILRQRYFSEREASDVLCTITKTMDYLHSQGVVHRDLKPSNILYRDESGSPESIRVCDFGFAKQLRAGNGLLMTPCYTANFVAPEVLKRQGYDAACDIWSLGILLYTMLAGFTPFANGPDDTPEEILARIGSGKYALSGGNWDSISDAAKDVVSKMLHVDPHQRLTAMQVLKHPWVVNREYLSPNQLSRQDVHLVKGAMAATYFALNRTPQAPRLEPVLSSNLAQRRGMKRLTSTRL

| Compound | inhibition [1] [%] | IC50 [2] [nM] | EC50 [4] [nM] | EC50 [5] [nM] | also measured |
| --- | --- | --- | --- | --- | --- |
| CC1Nc2nc(Nc3cc(F)c(O)c(F)c3)ncc2NC1=O (configuration not stated) | 83 |  |  |  |  |
| Nc1nc(Nc2cc(F)c(O)c(F)c2)ncc1[N+](=O)[O-] | 72 |  |  |  |  |
| CC(C)CCN1c2nc(Nc3ccc(O)c(Br)c3)ncc2N(C)C(=O)C1C (configuration not stated) |  | 141 |  |  |  |
| Nc1cnc(Nc2cc(F)c(O)c(F)c2)nc1N | 38 |  |  |  |  |
| CC(C)CCN1c2nc(Nc3cc(F)cc(F)c3)ncc2N(C)C(=O)C1C (configuration not stated) | 71 |  |  |  |  |
| CC(C)CCN1c2nc(Nc3ccc(CO)cc3)ncc2N(C)C(=O)C1C (configuration not stated) |  | 739 |  |  |  |
| CC(C)CCN1CC(=O)N(C)c2cnc(Nc3ccc(O)c(F)c3)nc21 |  | 24.7 |  |  |  |
| CN1CCN(c2ccc(-c3ccncc3-c3cc(F)c(O)c(F)c3)cc2)CC1 |  |  | 9710 | 22000 | inhibition of growth at 60 µM [3]: 75%; Activity [6]: Toxic |
| CC(C)CCN1c2nc(Nc3cc(Br)c(O)c(Br)c3)ncc2N(C)C(=O)C1C (configuration not stated) | 78 |  |  |  |  |
| CC(C)CCN1c2nc(Nc3ccc(O)c(Cl)c3)ncc2N(C)C(=O)C1C (configuration not stated) |  | 71.5 |  |  |  |
| Oc1c(F)cc(-c2cnccc2-c2ccc(N3CCOCC3)cc2)cc1F |  |  | 19100 | 23400 | inhibition of growth at 60 µM [3]: 79%; IC50 [7]: 5 nM; IC50 [8]: 4 nM; IC50 [9]: 6 nM; Activity [6]: Toxic |
| CC(C)CCN1c2nc(Nc3ccc(O)c(F)c3)ncc2N(C)C(=O)C1C (configuration not stated) |  | 25.4 | 870 | 3160 | EC50 [10]: 1690 nM |
| CC(C)CCN1c2nc(Nc3cc(Cl)c(O)c(Cl)c3)ncc2N(C)C(=O)C1C (configuration not stated) | 83 |  |  |  |  |
| CC(C)CCN1CC(=O)Nc2cnc(Nc3cc(F)c(O)c(F)c3)nc21 |  | 23.4 | 6200 | 6850 | EC50 [10]: 6820 nM |
| CC(C)CCN1CC(=O)N(C)c2cnc(Nc3cc(F)c(O)c(F)c3)nc21 |  | 17.6 | 1670 | 4540 | EC50 [10]: 2710 nM |
| CC(C)CCN1c2nc(Nc3cc(F)c(O)c(F)c3)ncc2NC(=O)C1C (configuration not stated) |  | 18.2 | 17400 | 18100 | inhibition of growth at 60 µM [3]: 56%; Activity [6]: Toxic |
| Oc1c(F)cc(Nc2ncccn2)cc1F | 45 |  |  |  |  |
| COc1c(F)cc(Nc2ncc3c(n2)N(CCC(C)C)C(C)C(=O)N3C)cc1F (configuration not stated) | 43 |  |  |  |  |
| CC(C)CCN1c2nc(Nc3cc(F)c(O)c(F)c3)ncc2N(C)C(=O)C1C (configuration not stated) |  |  | 1890 | 3410 | Kd [11]: 3500 nM; EC50 [10]: 2800 nM; Activity [12]: Active; Activity [13]: Active; Activity [14]: Active |
| CC(C)CCN1c2nc(Nc3ccc(O)cc3)ncc2N(C)C(=O)C1C (configuration not stated) |  | 54.8 |  |  |  |
| CC(C)CCN1CC(=O)Nc2cnc(Nc3ccc(O)c(F)c3)nc21 |  | 38.3 | 2230 | 4640 | EC50 [10]: 4390 nM |
